In publication PMC10866054 (Journal of Enzyme Inhibition and Medicinal Chemistry, 2024):

Key:
MDA-MB-231 = assay: MTT cytotoxicity, MDA-MB-231; assay type: cell-based; settings: Homo sapiens, MDA-MB-231, read-out: Cytotoxic activity IC50, MDA-MB-231
PC-3 = assay: MTT cytotoxicity, PC-3; assay type: cell-based, human; settings: for fold superior to IC50 of the erlotinib, PC-3: PC-3 cell line, vs erlotinib; for IC50: read-out: Cytotoxic activity IC50, PC-3, MTT, mean ± SD of three experiments
PI3Kδ = PI3Kδ (Homo sapiens, UniProt O00329); assay: PI3K isoform ELISA kit, PI3Kδ; assay type: biochemical
PI3Kβ (p110β/p85α) = PI3Kβ (p110β/p85α) (Homo sapiens, UniProt P42338); assay: PI3Kβ Assay Kit; assay type: biochemical
HCT-116 = assay: MTT cytotoxicity, HCT-116; assay type: cell-based; settings: Homo sapiens, HCT-116, read-out: Cytotoxic activity IC50, HCT-116
HEPG-2 = assay: MTT cytotoxicity, HEPG-2; assay type: cell-based, human; settings: for IC50: Homo sapiens, HepG2, read-out: Cytotoxic activity IC50, HEPG-2
[1] = MTT cytotoxicity, normal prostate epithelial cells; assay type: cell-based; settings: human, HPrEC normal primary prostate epithelial cells
EGFR = EGFR (Homo sapiens, UniProt P00533); assay: EGFR Kinase Assay Kit; assay type: biochemical
PI3Kα = PI3Kα (Homo sapiens, UniProt P42336); assay: PI3K isoform ELISA kit, PI3Kα; assay type: biochemical; settings: mean ± SD of three experiments
PI3Kγ = PI3Kγ (Homo sapiens, UniProt P48736); assay: PI3K isoform ELISA kit, PI3Kγ; assay type: biochemical
AKT = assay: RT-qPCR gene expression of AKT in PC-3 cells; assay type: cell-based, human; settings: PC-3 cells treated at IC50 3.56 µM, compared to untreated cells
Method in brief: (§1)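 Control and treated cells (1×10^5) were trypsinised, spun at 5000 rpm and washed in PBS. Total RNA was isolated and cDNA synthesised. Gene-specific mRNA was measured by qPCR with IDT-designed primers, with a GAPDH primer pair included. Expression was given relative to untreated control cells.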

m-TOR = assay: RT-qPCR gene expression of m-TOR in PC-3 cells; assay type: cell-based, human; settings: PC-3 cells treated at IC50 3.56 µM, compared to untreated cells
Method in brief: as §1

P53 = assay: RT-qPCR gene expression of P53 in PC-3 cells; assay type: cell-based, human; settings: PC-3 cells treated at IC50, vs untreated PC-3
Method in brief: as §1

BAX = assay: RT-qPCR gene expression of BAX in PC-3 cells; assay type: cell-based, human; settings: PC-3 cells treated at IC50, vs untreated PC-3
Method in brief: as §1

BCl-2 = assay: RT-qPCR gene expression of BCl-2 in PC-3 cells; assay type: cell-based, human; settings: PC-3 cells treated at IC50, vs untreated PC-3
Method in brief: as §1

caspase 3 = assay: RT-qPCR gene expression of caspase 3 in PC-3 cells; assay type: cell-based, human; settings: PC-3 cells treated at IC50, vs untreated PC-3
Method in brief: as §1

caspase 8 = assay: RT-qPCR gene expression of caspase 8 in PC-3 cells; assay type: cell-based, human; settings: PC-3 cells treated at IC50, vs untreated PC-3
Method in brief: as §1

PC-3 cells [2] = assay: Cell cycle analysis; assay type: cell-based, human; settings: compound at IC50, 24 h
PC-3 cells [3] = assay: Annexin V/propidium iodide staining for apoptosis; assay type: cell-based, human

Chain of PI3Kβ (p110β/p85α) (P42338 whole entry): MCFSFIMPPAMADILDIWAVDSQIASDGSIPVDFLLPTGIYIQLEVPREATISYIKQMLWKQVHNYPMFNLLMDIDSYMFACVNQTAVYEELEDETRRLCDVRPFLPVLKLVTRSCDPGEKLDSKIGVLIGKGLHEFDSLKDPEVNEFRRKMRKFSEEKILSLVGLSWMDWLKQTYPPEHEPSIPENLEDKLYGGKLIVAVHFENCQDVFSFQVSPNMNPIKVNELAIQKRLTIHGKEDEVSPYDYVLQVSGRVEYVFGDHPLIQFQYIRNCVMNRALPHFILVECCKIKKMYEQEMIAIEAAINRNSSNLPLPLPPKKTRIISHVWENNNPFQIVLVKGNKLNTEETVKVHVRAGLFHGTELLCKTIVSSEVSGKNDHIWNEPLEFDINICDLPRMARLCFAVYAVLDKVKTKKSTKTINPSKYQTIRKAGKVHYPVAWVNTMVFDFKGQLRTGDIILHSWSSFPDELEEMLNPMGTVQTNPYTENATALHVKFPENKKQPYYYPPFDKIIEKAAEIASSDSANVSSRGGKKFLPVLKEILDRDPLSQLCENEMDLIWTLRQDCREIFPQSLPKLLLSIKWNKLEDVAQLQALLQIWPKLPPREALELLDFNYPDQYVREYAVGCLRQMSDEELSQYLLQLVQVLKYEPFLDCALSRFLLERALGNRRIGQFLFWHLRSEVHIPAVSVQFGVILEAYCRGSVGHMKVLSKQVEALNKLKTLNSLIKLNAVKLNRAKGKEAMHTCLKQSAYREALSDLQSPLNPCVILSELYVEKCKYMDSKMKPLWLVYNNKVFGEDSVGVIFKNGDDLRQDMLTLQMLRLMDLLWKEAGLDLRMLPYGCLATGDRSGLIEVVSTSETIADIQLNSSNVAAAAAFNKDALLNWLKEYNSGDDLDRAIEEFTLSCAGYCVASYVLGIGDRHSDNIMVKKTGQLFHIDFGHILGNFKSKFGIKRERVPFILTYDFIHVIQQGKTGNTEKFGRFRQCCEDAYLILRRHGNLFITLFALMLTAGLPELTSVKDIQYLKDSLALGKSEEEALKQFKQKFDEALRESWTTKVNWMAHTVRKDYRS
Chain of PI3Kβ (p110β/p85α) (P27986 whole entry partner): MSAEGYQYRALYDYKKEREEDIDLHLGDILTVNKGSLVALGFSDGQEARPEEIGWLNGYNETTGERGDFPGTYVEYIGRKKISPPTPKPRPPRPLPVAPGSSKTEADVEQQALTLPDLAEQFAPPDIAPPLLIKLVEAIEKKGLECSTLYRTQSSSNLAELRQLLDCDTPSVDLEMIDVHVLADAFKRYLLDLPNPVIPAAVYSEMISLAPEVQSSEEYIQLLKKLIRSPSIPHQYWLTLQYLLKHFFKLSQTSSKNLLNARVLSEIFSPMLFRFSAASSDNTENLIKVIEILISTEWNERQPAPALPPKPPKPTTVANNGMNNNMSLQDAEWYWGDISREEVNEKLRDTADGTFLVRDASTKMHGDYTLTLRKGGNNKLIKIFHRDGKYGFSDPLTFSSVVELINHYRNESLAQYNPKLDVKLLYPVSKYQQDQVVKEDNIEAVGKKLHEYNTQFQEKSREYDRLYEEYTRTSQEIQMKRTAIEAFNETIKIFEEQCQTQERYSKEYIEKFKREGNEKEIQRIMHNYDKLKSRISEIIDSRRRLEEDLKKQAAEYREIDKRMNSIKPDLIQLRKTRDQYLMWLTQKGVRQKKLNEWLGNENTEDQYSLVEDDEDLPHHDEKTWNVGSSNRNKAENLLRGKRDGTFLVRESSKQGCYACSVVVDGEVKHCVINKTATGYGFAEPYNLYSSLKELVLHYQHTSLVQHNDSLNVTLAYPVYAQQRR
Chain of PI3Kδ (O00329 whole entry, canonical isoform): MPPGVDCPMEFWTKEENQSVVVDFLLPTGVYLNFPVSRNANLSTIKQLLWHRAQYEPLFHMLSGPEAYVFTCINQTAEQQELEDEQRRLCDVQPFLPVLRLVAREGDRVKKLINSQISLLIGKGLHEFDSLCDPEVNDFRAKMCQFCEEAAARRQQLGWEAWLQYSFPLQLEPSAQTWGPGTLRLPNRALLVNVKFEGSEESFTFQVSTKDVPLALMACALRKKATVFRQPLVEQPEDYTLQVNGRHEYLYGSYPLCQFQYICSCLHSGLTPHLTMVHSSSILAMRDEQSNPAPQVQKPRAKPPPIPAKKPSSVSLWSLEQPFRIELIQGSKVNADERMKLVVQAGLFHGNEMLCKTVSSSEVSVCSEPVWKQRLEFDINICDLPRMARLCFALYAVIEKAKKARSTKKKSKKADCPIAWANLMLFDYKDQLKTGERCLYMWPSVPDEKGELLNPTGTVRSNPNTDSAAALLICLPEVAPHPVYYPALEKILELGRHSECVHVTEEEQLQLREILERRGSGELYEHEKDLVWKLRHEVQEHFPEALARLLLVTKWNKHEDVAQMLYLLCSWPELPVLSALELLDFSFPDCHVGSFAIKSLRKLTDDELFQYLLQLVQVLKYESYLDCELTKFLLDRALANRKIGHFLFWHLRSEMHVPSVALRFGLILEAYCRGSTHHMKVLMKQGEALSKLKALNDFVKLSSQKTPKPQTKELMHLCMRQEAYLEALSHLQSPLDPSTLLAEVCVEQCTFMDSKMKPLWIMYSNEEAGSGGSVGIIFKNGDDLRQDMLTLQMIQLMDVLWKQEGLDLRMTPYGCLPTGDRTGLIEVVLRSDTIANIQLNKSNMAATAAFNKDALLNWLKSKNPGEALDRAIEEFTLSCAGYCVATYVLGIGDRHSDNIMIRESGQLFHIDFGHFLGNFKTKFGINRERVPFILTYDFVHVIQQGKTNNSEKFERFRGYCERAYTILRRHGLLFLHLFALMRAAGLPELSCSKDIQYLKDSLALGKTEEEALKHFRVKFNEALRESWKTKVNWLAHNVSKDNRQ
Chain of PI3Kδ (P27986 whole entry partner, canonical isoform): as the sequence (P27986 whole entry partner) above
Chain of PI3Kα (P42336 whole entry, canonical isoform): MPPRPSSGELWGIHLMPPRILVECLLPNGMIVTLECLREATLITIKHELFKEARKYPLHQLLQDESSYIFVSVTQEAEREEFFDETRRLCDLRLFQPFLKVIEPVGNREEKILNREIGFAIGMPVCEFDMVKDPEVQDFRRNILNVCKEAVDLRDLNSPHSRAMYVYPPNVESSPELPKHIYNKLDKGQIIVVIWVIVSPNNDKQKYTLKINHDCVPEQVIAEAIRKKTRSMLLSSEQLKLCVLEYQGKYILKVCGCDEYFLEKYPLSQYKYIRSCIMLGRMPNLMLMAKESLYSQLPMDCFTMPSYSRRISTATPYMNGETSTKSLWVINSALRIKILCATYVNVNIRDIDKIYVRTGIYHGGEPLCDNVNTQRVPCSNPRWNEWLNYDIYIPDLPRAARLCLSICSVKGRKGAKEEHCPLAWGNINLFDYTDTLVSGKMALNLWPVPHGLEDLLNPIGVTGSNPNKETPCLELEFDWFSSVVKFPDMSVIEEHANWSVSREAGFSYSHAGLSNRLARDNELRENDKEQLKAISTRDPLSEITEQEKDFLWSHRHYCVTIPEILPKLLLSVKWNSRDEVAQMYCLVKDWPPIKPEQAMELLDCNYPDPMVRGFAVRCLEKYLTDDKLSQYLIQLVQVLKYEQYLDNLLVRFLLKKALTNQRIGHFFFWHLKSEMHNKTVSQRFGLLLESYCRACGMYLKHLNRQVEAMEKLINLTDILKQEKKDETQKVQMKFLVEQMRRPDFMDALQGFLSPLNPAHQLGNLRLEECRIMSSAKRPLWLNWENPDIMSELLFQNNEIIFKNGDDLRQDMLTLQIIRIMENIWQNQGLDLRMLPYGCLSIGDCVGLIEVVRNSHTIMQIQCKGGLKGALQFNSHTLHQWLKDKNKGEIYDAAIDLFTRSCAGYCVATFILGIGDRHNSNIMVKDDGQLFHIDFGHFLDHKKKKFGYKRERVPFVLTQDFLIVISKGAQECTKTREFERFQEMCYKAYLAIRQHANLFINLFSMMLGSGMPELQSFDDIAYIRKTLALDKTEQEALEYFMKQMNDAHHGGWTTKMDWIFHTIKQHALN
Chain of PI3Kα (P27986 whole entry partner, canonical isoform): as the sequence (P27986 whole entry partner) above
Chain of PI3Kγ (P48736 whole entry, canonical isoform): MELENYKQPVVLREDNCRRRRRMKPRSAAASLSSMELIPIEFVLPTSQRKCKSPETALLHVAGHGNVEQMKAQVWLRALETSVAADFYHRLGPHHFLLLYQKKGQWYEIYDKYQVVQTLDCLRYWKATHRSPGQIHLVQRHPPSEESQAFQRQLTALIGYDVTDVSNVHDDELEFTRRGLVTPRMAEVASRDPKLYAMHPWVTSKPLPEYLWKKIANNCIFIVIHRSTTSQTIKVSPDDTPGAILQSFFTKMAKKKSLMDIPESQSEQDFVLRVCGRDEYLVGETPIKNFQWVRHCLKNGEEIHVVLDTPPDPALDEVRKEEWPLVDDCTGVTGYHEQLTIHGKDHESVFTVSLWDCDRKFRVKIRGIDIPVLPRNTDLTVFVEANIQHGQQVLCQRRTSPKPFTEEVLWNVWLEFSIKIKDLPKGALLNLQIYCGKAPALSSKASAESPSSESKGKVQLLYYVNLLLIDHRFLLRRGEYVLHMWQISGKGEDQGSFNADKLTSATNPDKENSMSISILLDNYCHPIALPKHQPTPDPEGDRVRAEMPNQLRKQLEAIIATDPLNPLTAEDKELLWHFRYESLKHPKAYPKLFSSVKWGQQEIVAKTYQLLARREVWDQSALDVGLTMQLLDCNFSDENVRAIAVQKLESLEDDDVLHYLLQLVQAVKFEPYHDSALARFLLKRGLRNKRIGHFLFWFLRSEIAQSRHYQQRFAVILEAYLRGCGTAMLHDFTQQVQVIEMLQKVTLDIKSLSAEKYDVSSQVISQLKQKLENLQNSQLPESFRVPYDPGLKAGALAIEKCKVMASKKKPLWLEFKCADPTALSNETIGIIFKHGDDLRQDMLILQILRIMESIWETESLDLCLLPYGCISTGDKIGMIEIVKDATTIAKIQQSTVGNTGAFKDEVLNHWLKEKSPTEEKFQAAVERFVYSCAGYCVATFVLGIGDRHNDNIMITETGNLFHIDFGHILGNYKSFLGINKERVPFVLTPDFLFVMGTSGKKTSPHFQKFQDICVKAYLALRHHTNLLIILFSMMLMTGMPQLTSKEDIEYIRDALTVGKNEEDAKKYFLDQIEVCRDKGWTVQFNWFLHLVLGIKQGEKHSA

**Q.** For `Cc1c(Cc2ccccc2)c(=O)oc2c(C)c(OCC(=O)NN=Cc3ccco3)ccc12` [Compound 4b, 2-((3-Benzyl-4,8-dimethyl-2-oxo-2H-chromen-7-yl)oxy)-N'-(furan-2-ylmethylene)acetohydrazide], which IC50 (MDA-MB-231) is on record?
**A.** 11.8 ± 0.98 µM

**Q.** And the “fold superior to IC50 of the erlotinib, PC-3” value (PC-3)?
**A.** 1.36 fold

**Q.** Which IC50 (MDA-MB-231) does the source give for `CCCOc1ccc2c(C)c(CC)c(=O)oc2c1C` [Compound 9b, 3-Ethyl-4,8-dimethyl-7-propoxy-2H-chromen-2-one] here?
**A.** > 50 µM

**Q.** With `CCc1c(C)c2ccc(OCc3nnc(S)n3N)c(C)c2oc1=O` [Compound 7, 7-((4-amino-5-mercapto-4H-1,2,4-triazol-3-yl)methoxy)-3-ethyl-4,8-dimethyl-2H-chromen-2-one] as the molecule, how does the IC50 (MDA-MB-231) read?
**A.** > 50 µM

**Q.** With `O=c1cc(N2CCOCC2)oc2c(-c3ccccc3)cccc12` [LY294002, reference compound] as the molecule, how does the IC50 (PI3Kδ) read?
**A.** 7.42 ± 0.36 µM

**Q.** For `CCc1c(C)c2ccc(OCC(=O)NNC(=S)Nc3ccccc3)c(C)c2oc1=O` [Compound 6c, 2-(2-((3-Ethyl-4,8-dimethyl-2-oxo-2H-chromen-7-yl)oxy)acetyl)-N-phenylhydrazine-1-carbothioamide], which IC50 (MDA-MB-231) is on record?
**A.** > 50 µM

**Q.** Which IC50 (MDA-MB-231) does the source give for `CCOc1ccc2c(C)c(CC)c(=O)oc2c1C` [Compound 9a, 7-Ethoxy-3-ethyl-4,8-dimethyl-2H-chromen-2-one] here?
**A.** > 50 µM

**Q.** With `CCc1c(C)c2ccc(OCC(=O)NN=Cc3ccc([N+](=O)[O-])cc3)cc2oc1=O` [Compound 4a, 2-((3-Ethyl-4-methyl-2-oxo-2H-chromen-7-yl)oxy)-N'-(4-nitrobenzylidene) acetohydrazide] as the molecule, how does the IC50 (MDA-MB-231) read?
**A.** 23.6 ± 0.36 µM

**Q.** What about the “fold superior to IC50 of the erlotinib, PC-3” value (PC-3) of the same molecule?
**A.** 1.2 fold

**Q.** What about the IC50 (PI3Kβ (p110β/p85α)) of the same molecule?
**A.** 0.792 µM

**Q.** With `C=CCNC(=S)NNC(=O)COc1ccc2c(C)c(CC)c(=O)oc2c1C` [Compound 6b, N-Allyl-2-(2-((3-ethyl-4,8-dimethyl-2-oxo-2H-chromen-7-yl)oxy)acetyl)hydrazine-1-carbothioamide] as the molecule, how does the IC50 (MDA-MB-231) read?
**A.** > 50 µM

**Q.** Which IC50 (MDA-MB-231) does the source give for `CCNC(=S)NNC(=O)COc1ccc2c(C)c(CC)c(=O)oc2c1C` [Compound 6a, N-Ethyl-2-(2-((3-ethyl-4,8-dimethyl-2-oxo-2H-chromen-7-yl)oxy)acetyl)hydrazine-1-carbothioamide] here?
**A.** > 50 µM

**Q.** Which results are given for `Cc1c(Cc2ccccc2)c(=O)oc2c(C)c(OCC(=O)NN=Cc3ccc([N+](=O)[O-])cc3)ccc12` [Compound 4e, 2-((3-Benzyl-4,8-dimethyl-2-oxo-2H-chromen-7-yl)oxy)-N'-(4-nitrobenzylidene)acetohydrazide]?
**A.** IC50 (MDA-MB-231): 24.3 ± 2.28 µM; IC50 (PC-3): 23.1 ± 1.2 µM; IC50 (PI3Kβ (p110β/p85α)): 0.992 µM

**Q.** Which results are given for `C#Cc1cccc(Nc2ncnc3cc(OCCOC)c(OCCOC)cc23)c1` [Erlotinib, erlotinib, reference compound]?
**A.** IC50 (MDA-MB-231): 11.1 ± 1.11 µM; IC50 (HCT-116): 17.8 ± 1.15 µM; IC50 (HEPG-2): 22.1 ± 0.46 µM; IC50 [1]: 63.5 ± 5.56 µM

**Q.** Which IC50 (PC-3) does the source give for “7-((amino-5-(isopropylthio)-4H-1,2,4-triazol-3-yl)methoxy)-3-ethyl-4,8-dimethyl-2H-chromen-2-one [Compound 8]” here?
**A.** > 50 µM

**Q.** With `CCc1c(C)c2ccc(OCC=Cc3ccccc3)c(C)c2oc1=O` [Compound 9e, 7-(Cinnamyloxy)-3-ethyl-4,8-dimethyl-2H-chromen-2-one] as the molecule, how does the IC50 (MDA-MB-231) read?
**A.** > 50 µM

**Q.** Which IC50 (MDA-MB-231) does the source give for `C=CCOc1ccc2c(C)c(CC)c(=O)oc2c1C` [Compound 9d, 7-(Allyloxy)-3-ethyl-4,8-dimethyl-2H-chromen-2-one] here?
**A.** > 50 µM

**Q.** For `Cc1c(Cc2ccccc2)c(=O)oc2c(C)c(OCC(=O)NN=Cc3ccc(Cl)cc3)ccc12` [Compound 4d, 2-((3-Benzyl-4,8-dimethyl-2-oxo-2H-chromen-7-yl)oxy)-N'-(4-chlorobenzylidene)acetohydrazide], which IC50 (MDA-MB-231) is on record?
**A.** > 50 µM

**Q.** Which results are given for `CC(=NNC(=O)COc1ccc2c(C)c(Cc3ccccc3)c(=O)oc2c1C)c1ccc(Br)cc1` [Compound 5, 2-((3-benzyl-4,8-dimethyl-2-oxo-2H-chromen-7-yl)oxy)-N'-(1-(4-bromophenyl)ethylidene)acetohydrazide]?
**A.** IC50 (MDA-MB-231): 46.3 ± 2.7 µM; fold superior to IC50 of the erlotinib, PC-3 (PC-3): 3.45 fold; IC50 (HCT-116): 19.8 ± 0.55 µM; cytotoxic activity times higher than erlotinib, HEPG-2 (HEPG-2; HEPG-2 cell line, vs erlotinib): 1.5 times; IC50 (HEPG-2): 14.2 ± 1.2 µM; IC50 [1]: 95.5 ± 1.3 µM; IC50 (EGFR): 0.181 µM; IC50 (PI3Kβ (p110β/p85α)): 0.261 µM; PI3Kβ inhibitory activity relative to LY294002 (PI3Kβ (p110β/p85α); vs LY294002 as reference PI3Kβ inhibitor): twofold; IC50 (PI3Kα): 2.89 ± 0.33 µM; IC50 (PI3Kγ): 5.04 ± 0.21 µM; IC50 (PI3Kδ): 5.49 ± 0.29 µM; downregulation of AKT gene expression (AKT): 2.5 fold; downregulation of m-TOR gene expression (m-TOR): 2.6 fold; induced expression of P53 gene (P53): 3.83 fold; expression of BAX gene (BAX): 5.6 fold; downregulation of BCl-2 gene (BCl-2): 0.30 fold; upregulation of caspase 3 gene (caspase 3): 5.40 fold; upregulation of caspase 8 gene (caspase 8): 2.96 fold; percentage of cells in G1 phase (PC-3 cells [2]): 52.09%; percentage of cells in G2/M phase (PC-3 cells [2]): 5.8%; percentage of cells in S phase (PC-3 cells [2]): 42.11%; proportion of early apoptotic cells (PC-3 cells [3]; compound at IC50, lower right quadrant): 22.62%; proportion of late apoptotic cells (PC-3 cells [3]; compound at IC50, upper right quadrant): 13.33%

**Q.** For `Cc1c(Cc2ccccc2)c(=O)oc2c(C)c(OCC(=O)NN=Cc3ccccc3)ccc12` [Compound 4c, 2-((3-Benzyl-4,8-dimethyl-2-oxo-2H-chromen-7-yl)oxy)-N'-benzylideneacetohydrazide], which IC50 (MDA-MB-231) is on record?
**A.** 8.5 ± 0.85 µM
